Article PMC4304478 (Journal of the American Chemical Society, 2014)
*1 amine or outer side, *2 acyl side, *3 side chain or, on linkers, in order; H or OH if unused. Bridges are numbered along the chain shown (N, C = ends). Roman numbers before positions name the chains, in order. Where no end group is shown, it is not given here. [ ]: non-standard residue; d: D form. X1 = O=C(NCCCOCCCCOCCCNC(=O)c1ccc(/C=N/OCC(=O)[*:2])cc1)c1ccc(/C=N/OCC(=O)[*:1])cc1; Dap = NC[C@H](N)C(=O)O

Legend:
[1] = test system: MDA-MB-231 cells; assay: Cell proliferation assay; type: cell-based, human; conditions: varying concentrations, 12–72 h, Cell Counting Kit-8; relative to cilengitide
In short: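 MDA-MB-231 cells exposed to varying concentrations of test knottins or a reference compound for 12–72 h. Proliferation was read out as […] activity in living cells with the CCK-8 kit. Concentration–response was read at 72 h, and the time course used 1 μM protein. Values are expressed relative to an untreated control.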

[2] = target: integrin receptors (αvβ5) expressed on MDA-MB-231 cells (Homo sapiens, UniProt P06756+P18084); assay: Competition binding assay with Alexa488-2.5F on MDA-MB-231 cells; conditions: from competition IC50 values
Sequence of integrin receptors (αvβ5) expressed on MDA-MB-231 cells (P06756 891-1048): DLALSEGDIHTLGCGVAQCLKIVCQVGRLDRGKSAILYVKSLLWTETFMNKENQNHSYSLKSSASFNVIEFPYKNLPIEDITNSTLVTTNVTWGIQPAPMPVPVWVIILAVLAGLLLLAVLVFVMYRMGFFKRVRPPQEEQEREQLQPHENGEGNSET
Sequence of integrin receptors (αvβ5) expressed on MDA-MB-231 cells (P18084 24-799): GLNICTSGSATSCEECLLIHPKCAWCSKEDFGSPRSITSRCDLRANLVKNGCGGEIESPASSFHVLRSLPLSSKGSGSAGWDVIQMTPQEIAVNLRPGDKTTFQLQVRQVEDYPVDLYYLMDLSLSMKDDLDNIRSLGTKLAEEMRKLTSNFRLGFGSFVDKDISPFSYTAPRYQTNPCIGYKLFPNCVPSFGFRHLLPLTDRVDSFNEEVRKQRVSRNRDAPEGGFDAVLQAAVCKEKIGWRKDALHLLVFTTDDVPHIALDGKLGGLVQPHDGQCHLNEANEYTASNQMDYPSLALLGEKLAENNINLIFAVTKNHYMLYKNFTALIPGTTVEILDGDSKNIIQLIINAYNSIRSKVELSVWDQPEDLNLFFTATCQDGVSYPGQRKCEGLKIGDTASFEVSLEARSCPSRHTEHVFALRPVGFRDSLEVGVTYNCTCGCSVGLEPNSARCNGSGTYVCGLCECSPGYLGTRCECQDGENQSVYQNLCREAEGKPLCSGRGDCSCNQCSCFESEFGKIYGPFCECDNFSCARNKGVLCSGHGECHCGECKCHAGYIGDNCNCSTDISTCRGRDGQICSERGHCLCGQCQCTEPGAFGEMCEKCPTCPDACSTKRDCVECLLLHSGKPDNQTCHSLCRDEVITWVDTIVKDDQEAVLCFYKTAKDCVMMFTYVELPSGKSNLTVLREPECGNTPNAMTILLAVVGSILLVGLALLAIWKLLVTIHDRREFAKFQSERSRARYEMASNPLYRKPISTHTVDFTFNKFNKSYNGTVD
Sequence of integrin receptors (αvβ5) expressed on MDA-MB-231 cells (P06756 31-889): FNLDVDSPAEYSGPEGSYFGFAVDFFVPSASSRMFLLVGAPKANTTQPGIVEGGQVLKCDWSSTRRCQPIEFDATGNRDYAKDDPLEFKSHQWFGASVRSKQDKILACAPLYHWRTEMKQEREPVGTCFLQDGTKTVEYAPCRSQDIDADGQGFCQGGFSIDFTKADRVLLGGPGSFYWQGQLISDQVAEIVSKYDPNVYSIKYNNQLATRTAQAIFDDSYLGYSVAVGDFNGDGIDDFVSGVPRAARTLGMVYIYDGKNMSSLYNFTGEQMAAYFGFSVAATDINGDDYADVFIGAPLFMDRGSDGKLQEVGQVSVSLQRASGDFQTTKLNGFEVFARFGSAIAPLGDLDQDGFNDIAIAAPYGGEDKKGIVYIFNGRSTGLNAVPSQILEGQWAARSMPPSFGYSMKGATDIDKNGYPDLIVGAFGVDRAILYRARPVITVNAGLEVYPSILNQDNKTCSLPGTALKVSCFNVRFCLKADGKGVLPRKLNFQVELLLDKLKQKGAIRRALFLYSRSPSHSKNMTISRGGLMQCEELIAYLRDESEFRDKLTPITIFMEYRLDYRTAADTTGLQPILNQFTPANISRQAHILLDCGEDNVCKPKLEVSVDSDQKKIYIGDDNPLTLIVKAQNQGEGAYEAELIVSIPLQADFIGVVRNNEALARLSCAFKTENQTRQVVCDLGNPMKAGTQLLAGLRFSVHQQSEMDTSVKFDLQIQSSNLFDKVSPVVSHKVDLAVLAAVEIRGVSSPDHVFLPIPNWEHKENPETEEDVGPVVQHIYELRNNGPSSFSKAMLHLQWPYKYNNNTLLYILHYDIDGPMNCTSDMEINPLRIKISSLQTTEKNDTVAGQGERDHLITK

I: GCPRPRGDNPPLTC[Dap]QDSDCLAGCVCGPNGFCG-NH2 / II: GCPRPRGDNPPLTC[Dap]QDSDCLAGCVCGPNGFCG-NH2 (disulfide I:2-I:24, I:14-I:26, I:20-I:32, II:2-II:24, II:14-II:26, II:20-II:32; linker I:15-II:15 via X1) [D2.5F_1]
Inhibition of MDA-MB-231 cell proliferation [1]: significantly more potent
Increase in relative binding affinity compared with cilengitide [2]: 500 fold
Increase in relative binding affinity compared with the knottin monomer [2]: 60 fold
